UPR CHOP act – apoptotic UPR (CHOP) activation; CHO-CHOP luciferase reporter, luminescence; percent of tunicamycin response over DMSO baseline; activation, % at 10 µM; 330,000 compounds, 0.34% hits; AID 449763;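 active = at 10 µM dose, activation of 40% or more, normalized to positive control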;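 also: 100% = tunicamycin at 10 µg/mL and 0% = DMSO alone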
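Dosing – one dose, 10 µM in 0.5% DMSO · System – CHO-CHOP cells, stable luciferase reporter of PERK-eIF2a-CHOP signalling · Input – 500 cells/well · Control set – tunicamycin 10 µg/mL final as positive, DMSO-only wells as negative · Timing – 6 h compound treatment, 37 °C · Measure – % activation vs tunicamycin · Technique – luminescence read with Steady-Glo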
SKKanGAS inh – inhibitors of SKKanGAS S. pyogenes growth in kanamycin (SK-promoter or general growth effect). BacTiter-Glo, 6 h. inhibition, % at 7.5 µM. 300,000 compounds, 1.3% hits;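 active = mean replicate score, as percent of positive control median, at least 50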;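 also: strain carries kanamycin resistance gene driven by streptokinase promoter and grows in 40 µg/ml kanamycin; loss of luminescence reflects streptokinase promoter inhibition or plain growth inhibition; 0% = median of DMSO wells and 100% = positive control at its reference dose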
XBP1 UPR activ – adaptive UPR (XBP1) activation. CHO-XBP1 luciferase reporter, IRE1-XBP1 UPR activation, luminescence; percent of tunicamycin response, DMSO as zero. activation, % at 20 µM. 330,000 compounds, 0.33% hits;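 active = versus positive control, 20 µM dose yields 30% or more activation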;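 also: 100% = tunicamycin at 10 µg/mL and 0% = DMSO only wells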
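Material – CHO cell line with stable XBP1 luciferase reporter · Buffer or medium – F12 plus 10% FBS · Compound – single point, 20 µM final compound, 1% DMSO · Schedule – 16-18 h cell attachment at 37 °C, then 6 h compound exposure · Signal – Steady-Glo luminescence read · Benchmarks – high control tunicamycin 10 µg/mL final, low control DMSO vehicle only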
CSC inhib – cancer stem cell inhibition; 300,000 compounds, 1.1% hits; inhibition, % at 7.5 µM; cancer stem cell-like cells viability, luminescence; in the data active = inhibition above about 75%; tested in HMLE shEcad cells
Beta apoptosis – blocks beta cell apoptosis | INS-1E cytokine-induced death, ATP luminescence, 48 h; percent of positive-control rescue, neutral wells zero | protection from apoptosis, % (concentration not given with the values) | AID 435005 | 300,000 compounds, 0.8% hits;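 active = Every replicate reaches about 75%, or at least half do and their mean reaches it too, limit read from the data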;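 also: 0% = cytokine-treated negative control wells and 100% = positive control rescue; higher means more ATP so stronger rescue from cytokine killing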
Mdm2-MdmX inh – disrupts the human Mdm2-MdmX interaction; O15151+Q00987; SaOS-2 split-luciferase Mdm2/MdmX complementation, luminescence; inhibition, % at 8 µM; 330,000 compounds, 3% hits; AID 485346;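 active = inhibition of at least 50% at 8 µM in the primary screen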
Target sequence (O15151 whole entry, looked up): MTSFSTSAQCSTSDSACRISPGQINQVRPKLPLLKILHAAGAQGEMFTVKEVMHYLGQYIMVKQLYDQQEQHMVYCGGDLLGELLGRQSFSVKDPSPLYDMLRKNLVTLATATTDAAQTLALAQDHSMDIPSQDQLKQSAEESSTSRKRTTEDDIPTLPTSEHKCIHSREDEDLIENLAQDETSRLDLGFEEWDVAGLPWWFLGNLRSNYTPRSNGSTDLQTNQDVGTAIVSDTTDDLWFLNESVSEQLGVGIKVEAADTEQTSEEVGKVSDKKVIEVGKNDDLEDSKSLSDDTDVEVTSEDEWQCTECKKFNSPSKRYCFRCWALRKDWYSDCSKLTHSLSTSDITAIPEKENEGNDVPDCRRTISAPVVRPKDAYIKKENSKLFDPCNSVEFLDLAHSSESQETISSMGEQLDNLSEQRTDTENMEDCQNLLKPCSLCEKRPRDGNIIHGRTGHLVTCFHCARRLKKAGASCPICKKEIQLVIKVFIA
Target sequence (Q00987 whole entry, looked up): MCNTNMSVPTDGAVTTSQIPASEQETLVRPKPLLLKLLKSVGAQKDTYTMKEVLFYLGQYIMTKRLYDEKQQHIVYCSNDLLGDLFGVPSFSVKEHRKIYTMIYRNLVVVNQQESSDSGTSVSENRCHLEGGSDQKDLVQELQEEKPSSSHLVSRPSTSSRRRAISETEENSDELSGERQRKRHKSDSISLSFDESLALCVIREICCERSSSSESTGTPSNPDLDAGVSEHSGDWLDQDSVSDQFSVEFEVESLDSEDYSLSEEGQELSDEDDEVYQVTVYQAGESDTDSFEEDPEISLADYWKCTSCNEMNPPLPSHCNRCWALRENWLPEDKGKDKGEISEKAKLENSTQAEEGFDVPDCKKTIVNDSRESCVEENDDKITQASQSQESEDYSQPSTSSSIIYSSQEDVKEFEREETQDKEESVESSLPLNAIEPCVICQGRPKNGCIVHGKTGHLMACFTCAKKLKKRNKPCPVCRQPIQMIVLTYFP
The depositor's hits bear a star; x = no result given. Compounds with a hit are over-represented: about 4.8% of the library has one in this group of screens.

SMILES | UPR CHOP act | SKKanGAS inh | XBP1 UPR activ | CSC inhib | Beta apoptosis | Mdm2-MdmX inh
CCn1c(NC(=O)c2cccc(Cn3cc(Cl)cn3)c2)nc2ccccc21 | 0.6 | 84.6* | -0.1 | 21.8 | x | 43.4
O=C(NCCc1ccccc1)c1ccc2c(c1)S(=O)(=O)c1cc(Cl)ccc1C2=O | -1.3 | x | -1.1 | 9.8 | -0.1 | 11.3
O=C(CCCn1cncn1)N1CCCC(Nc2ccc(F)cc2)C1 (stereo not given) | 0.4 | 0.6 | -0.9 | -7.2 | -8.1 | 14.9
COc1ccccc1-c1sc2cc3c(cc2c1C#CC1(O)CCCCC1)OCO3 | -0.6 | x | -0.9 | 68.4 | -0.8 | 1.1
O=C(CCCN1C(=O)/C(=C/c2ccccc2)SC1=S)NCCCn1ccnc1 | 1.8 | 0.3 | -2.6 | 89.8* | 120.8* | 21.7
Cc1sc2nc(SCC(=O)C(C)(C)C)n(Cc3ccco3)c(=O)c2c1C | -0.7 | 44.6 | 3.0 | 62.7 | 9.0 | 36.9
COc1ccc(NC(=O)CSc2nc(=O)n(CCN(C)C)c3c2CCCC3)cc1OC | 0.0 | -5.5 | -1.1 | -10.7 | x | -5.5
C/C(=N/NC(=O)c1ccncc1)c1ccccc1 | 1.1 | 4.2 | -1.6 | -7.9 | x | -13.8
COc1ccc(Cl)cc1NC(=O)CSc1nnc(-c2ccco2)o1 | 2.3 | 3.1 | -2.7 | -8.7 | -2.5 | 17.9
COc1ccc2oc(C(=O)OCC(=O)NC3(C#N)CCCC3)c(C)c2c1 | 0.0 | 53.2* | -1.8 | x | 3.7 | 21.2
Cc1[nH]n(C)c(=O)c1C(=O)c1c(-c2ccccc2Cl)noc1C | 1.0 | -0.4 | -5.4 | -10.8 | 2.7 | 7.5
O=c1c(/C=N/OCc2ccc(Cl)cc2Cl)c[nH]n1-c1cccc(Cl)n1 | -0.6 | 9.2 | -1.4 | 93.5* | -1.9 | 13.1
Cc1nc(N)sc1-c1csc(N(C)c2ccc(O)cc2)n1 | 5.0 | 64.3* | 4.0 | 6.6 | 3.8 | -33.0
CC(/C=C1\SC(=S)N(CCC(=O)Nc2cccc(C(=O)O)c2)C1=O)=C\c1ccccc1 | 10.7 | 111.7* | -2.5 | x | -3.3 | 14.5
CN(CC(=O)Nc1ccc(F)c(F)c1F)C(=O)C1CCC1 | 0.3 | 0.3 | 0.1 | 0.4 | -4.6 | 6.0
Cc1cc(C)cc(OCC(=O)Nc2ccncc2)c1 | 1.7 | -3.4 | -1.9 | -13.1 | -1.0 | -9.0
CC1CCN(C(=O)CCc2nnc3ccc(N4CCC5(CC4)OCCO5)nn23)CC1 | -0.3 | 2.2 | -3.9 | -23.7 | 2.0 | 15.2
CCCN(CC(=O)Nc1ccccc1OC)C(=O)C1=COCCO1 | -3.8 | x | 3.6 | x | 3.7 | 2.0
CCOC(=O)[C@@H]1[C@H]2COc3ccc(Br)cc3[C@@H]2N2C(=O)N(c3ccc(C(F)(F)F)cc3)C(=O)[C@@]12C | -2.2 | 5.3 | 0.5 | 21.1 | 0.0 | 9.0
O=C(Cc1ccc(Cl)cc1)Nc1cccc(S(=O)(=O)N2CCCCC2)c1 | 0.3 | x | -2.0 | -9.8 | -6.8 | 19.1
COc1cc(NC(=O)c2ccc([N+](=O)[O-])o2)ccc1NC(=O)c1cccs1 | 4.2 | 22.1 | 4.4 | 50.3 | 77.7* | 24.5
CCN(c1ccccc1)S(=O)(=O)c1ccc(OC)c(NC(=O)COc2ccc(C(C)=O)cc2)c1 | 3.6 | x | -0.5 | -10.3 | -0.2 | 5.6
COc1ccc(-c2cc3ccccc3oc2=O)cc1NC(=O)c1ccc([N+](=O)[O-])o1 | 5.3 | 20.2 | 4.5 | x | 82.1* | 6.2
O=C(N/N=C/c1c[nH]c2ccccc12)c1[nH]c2ccc(Br)cc2c1-c1ccccc1 | x | 72.7* | x | x | x | x
O=C(CCN1C(=O)/C(=C\c2ccccc2)SC1=S)NNC(=O)c1ccccc1O | 2.2 | 50.6* | -1.7 | 16.8 | 3.4 | -5.4
SMILES | UPR CHOP act | SKKanGAS inh | XBP1 UPR activ | CSC inhib | Beta apoptosis | Mdm2-MdmX inh
OC(COc1cccc2ccccc12)CN1CCN(c2ccc(Cl)cc2)CC1 (stereo not given) | -1.2 | 57.5* | 1.7 | 77.3* | -2.1 | 24.2
COc1ccc(C(=O)/C=C2/C(=O)Nc3ccccc32)cc1OC | 47.7* | 0.4 | -2.1 | 25.4 | -14.6 | 38.9
O=C(CSCc1cccc(Br)c1)N/N=C/c1ccc2c(c1)OCO2 | 0.1 | 9.1 | -1.1 | 100.3* | -1.1 | 29.4
O=C1CC2(CCN(C(=O)C(=O)c3c[nH]c4ccccc34)CC2)Oc2ccccc21 | 1.4 | 9.9 | -2.5 | 10.6 | -2.6 | 25.3
Cc1cccc(/C=c2\s/c(=C\C(=O)C(C)(C)C)[nH]c2=O)c1 | 3.3 | 76.9* | 4.9 | 44.4 | 6.6 | 24.1
CCC(CO)Oc1cc(NCc2ccc(C(C)(C)C)cc2)c2ncn(C(C)C)c2c1 (stereo not given) | 16.2 | x | 1.2 | x | 136.8* | 19.1
COc1ccc2oc(C(=O)Nc3nc4ccccc4[nH]3)c(C)c2c1 | 2.2 | 78.0* | -1.4 | 27.4 | 28.3 | -174.2
CCCCCN=Cc1c(C)[nH]n(-c2nc3ccccc3s2)c1=O | 4.5 | 13.0 | 0.1 | -18.0 | 90.4* | 26.8
CCOc1cccc2sc(Nc3nc4ccc(NC(C)=O)cc4s3)nc12 | 5.7 | 71.5* | 8.4 | -10.4 | 27.7 | -9.6
CCC(CO)[n+]1c(C)cc(/C=C2\Sc3ccccc3N2Cc2ccccc2)cc1C (stereo not given) | x | x | x | 26.0 | 104.5* | x
COc1ccc(C(=O)c2coc3c2C(=O)C(=O)c2ccccc2-3)cc1 | 6.7 | 57.8* | 6.7 | 51.4 | 4.7 | -3.0
Cc1nc(Nc2ccc(Cl)cc2Cl)sc1C(=O)Nc1ccccc1 | -0.6 | -16.1 | -0.4 | 82.6* | 10.7 | 33.2
C=CCn1c(SCc2nc3sc4c(c3c(=O)[nH]2)CCCC4)nc2ccccc2c1=O | 3.6 | 6.9 | 1.3 | 13.7 | 11.2 | 31.9
C#CCOCCOCCOCCNc1nc(N2CCN(C(=O)CCCCCCCCCCNC(=O)[C@H]([C@@H](C)CC)n3cc(CCCCN=C(N)N)nn3)CC2)nc(N2CCN(C(=O)CCCCCCCCCCNC(=O)[C@H]([C@@H](C)CC)n3cc(CCCCN=C(N)N)nn3)CC2)n1 | 4.1 | x | 7.5 | -6.5 | 99.2* | -24.2
COc1ccccc1C(=O)O[C@H]1[C@H](Cc2ccccc2)NS(=O)(=O)[C@H]2C[C@@H]3C=C[C@]12O3 | -1.4 | x | -4.5 | 0.9 | -4.0 | 6.6
CCCCC1(COC(=O)CCC(=O)O)C(=O)N(c2ccccc2)N(c2ccccc2)C1=O | 1.8 | x | -3.8 | -13.1 | -9.8 | -5.4
CCOc1ccc(C(=O)/C=C/c2cn(CN3CCN(C)CC3)c3ccccc23)cc1 | 2.3 | x | 2.7 | 99.9* | -1.4 | -59.5
CCOC(=O)c1ccc(Nc2nc(C)nc3c2nnn3Cc2ccccc2)cc1 | -0.1 | 53.0* | 16.4 | 8.3 | x | 13.0
O=C1CN(C(=O)CSc2ccccn2)c2ccccc2N1 | -0.4 | x | -0.6 | -12.0 | -1.7 | 25.0
COc1ccc(C(=O)c2ccc([N+](=O)[O-])cc2)cc1S(=O)(=O)N1CCC(C(=O)O)CC1 | -1.0 | 6.1 | -3.9 | -28.8 | -2.5 | 14.0
COc1ccc2ccc3c(c2c1)N=C[C@]1(O3)N(C)c2ccccc2C1(C)C | -0.6 | 55.8* | -2.6 | -9.1 | -8.4 | 22.2

Assay outcomes: PubChem BioAssay, several laboratories
